Data reported in paper PMC9421316 (Heliyon, 2022).
Like-named read-outs stand apart in the source and are kept apart here. Ends that are not written are not given here.

Key:
[1] = diluted WSS from periodontally healthy individuals, HPLC, ref McDonald et al. 8, cited from earlier work
[2] = format: in vitro ADME, human; settings: for % BD (mean ± S.D.): all groups and time points
[3] = cited from earlier work
[4] = Degradation mode of histatins in pooled 1:10 diluted WSS, cationic PAGE; format: in vitro ADME, human; settings: 100 μg/mL, 37 °C
Outline: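 Unstimulated whole saliva from adolescents (n = 8/group: spastic CP with gingivitis, no CP/no gingivitis, no CP with gingivitis) was held on ice ≤3 h, spun at 1,500×g for 2 min then 14,000×g for 20 min at 4 °C, and the supernatant stored at -80 °C. Supernatant was diluted 1:10 in distilled water and pooled by group. Synthetic histatin 1 or 5 (final 100 μg/mL) was incubated at 37 °C for 0–48 h, with aliquots boiled 5 min. Samples were dried, desalted, and run on 20% cationic PAGE; band intensity was compared with time zero.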

speed of degradation, G1 relative to G2 and G3 ([2]; during a 48 h interval, 1:10 diluted WSS): 1.78 times | remaining at 48 h, 100 μg/mL ([2]; human, individual whole saliva supernatant (WSS) diluted 1:10): 56% | metabolised at 4 h, 100 μg/mL ([2]; human, whole saliva supernatant (WSS) diluted 1:10, reduction in band density, G2 and G3 (stated together), 1:10 diluted WSS, 37 °C, printed as after 4 h of incubation): ~14% | % BD (mean ± S.D.) ([2]; saliva of female subjects, 1:10 diluted WSS): 79.3 ± 23.6% | % BD (mean ± S.D.) ([2]; saliva of male subjects, 1:10 diluted WSS): 77.6 ± 20.9% | time after which degradation fragments were observed on cationic PAGE ([4]; pooled G2 WSS diluted 1:10): 8 h | time after which degradation fragments were observed on cationic PAGE ([4]; pooled G3 WSS diluted 1:10): 8 h
Sequence: DSHEKRHHGYRRKFHEKHHSHREFPFYGDYGSNYLYDN [histatin 1]
intact protein degraded ([1]; 0.5 h): 28% | intact protein degraded ([1]; 2 h): 83% | histatin 1 degraded ([3]; 1.5 h of incubation with WSS): approximately 50% | time after which totally degraded ([3]; incubation with WSS): 40 h
